For series [1], the system named is Mustela putorius furo. Kind of series: (§1) Dose dependent reduction in cisplatin-induced retching in ferrets at 0.1 mg/kg iv dose. It is filed as functional. Put shortly:
(§2)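 Ferrets were pretreated intravenously at 0.1, 0.3 or 1.0 mg/kg, then given cisplatin at 10 mg/kg iv. Retches and vomits were counted over a 4 h observation period and reported as mean counts, with n = 4 per group. Vehicle-pretreated controls (n = 4-6) were run alongside.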

For series [2], the system named is Mustela putorius furo. Nature of the series: (§3) Dose dependent reduction in cisplatin-induced retching in ferrets at 0.3 mg/kg iv dose. It is filed as functional. A digest of the protocol:
as §2

Series [3] deals with Mustela putorius furo. Nature of the series: (§4) Dose-dependent reduction in cisplatin-induced vomiting in ferrets at 1.0 mg/kg iv dose. It is filed as functional. A digest of the protocol:
as §2

For series [4], the system named is Mustela putorius furo. Kind of series: (§5) Dose-dependent reduction in cisplatin-induced vomiting in ferrets at 0.1 mg/kg iv dose. Format: functional. A digest of the protocol: as §2
The test system of series [5] is Mustela putorius furo. Nature of the series: inhibitory dose was determined after intravenous administration of the compound. Format: functional.
Series [6] has as its system Cavia porcellus. Kind of series: Inhibitory dose (ID50) was determined after oral administration followed by resiniferatoxin (RTX) challenge 24 hour before. It is filed as functional. The note with it: read-out: ID50 (the source's name). Put shortly: (§6)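 Guinea pigs received the compound orally or intravenously at either 1 h or 24 h before a systemic resiniferatoxin challenge, each line matching its own route and interval. The challenge induces SP-mediated systemic vascular leakage. ID50 (mg/kg) was derived from dose-response data using 2-11 animals per data point.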

In series [7] the test system is Mustela putorius furo. Kind of series: (§7) Dose-dependent reduction in cisplatin-induced vomiting in ferrets at 0.3 mg/kg iv dose. Format: functional. Put shortly: as §2
The test system of series [8] is Cavia porcellus. Kind of series: Inhibitory dose (ID50) was determined after intravenous administration followed by resiniferatoxin (RTX) challenge 1 hour before. Format: functional. The following applies: read-out: ID50 (the source's name). A digest of the protocol: as §6
The subject of series [9] is Cavia porcellus. Nature of the series: Inhibitory dose (ID50) was determined after oral administration followed by resiniferatoxin (RTX) challenge 1 hour. It is filed as functional. The note with it: read-out: ID50 (the source's name). Put shortly:
as §6

Series [10] relates to Mustela putorius furo. Kind of series: (§8) Dose dependent reduction in cisplatin-induced retching in ferrets at 1.0 mg/kg iv dose. Format: functional. A digest of the protocol:
as §2

The nature of series [11]: Area under curve (AUC) was determined after intravenous administration of compound as Bis(N-methyl-D-glucamine) salt in dog at a dose of 32 mg/Kg. It is filed as ADME, organism-based, Canis lupus familiaris. The following applies: in vivo. Put shortly:
(§9)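 The phosphate prodrug, as its bis(N-methyl-D-glucamine) salt, was dosed intravenously to rats (1, 8, 25 mg/kg) and dogs (0.5, 2, 32 mg/kg). The reported AUC is of the released parent antagonist in plasma, given as an average. Plasma prodrug and parent were followed by HPLC-MS/MS.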

Series [12] in a line: Area under curve (AUC) was determined after intravenous administration in rat at a dose of 5 mg/kg. It is filed as ADME, organism-based. Also on record: dose 5 mg/kg, route intravenous. The note with it: in vivo. Put shortly:
(§10)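 The parent antagonist was given intravenously to rats (0.2, 2 and 5 mg/kg) or dogs. AUC of the parent was taken from plasma concentration–time data, and values are averages. Plasma levels were measured by HPLC-MS/MS.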

For series [13], the system named is Mustela putorius furo. The series is described as §3. It is filed as functional. The source holds these as a separate data set.
Series [14] in a line: Area under curve (AUC) was determined after intravenous administration of compound as Bis(N-methyl-D-glucamine) salt in dog at a dose of 2 mg/Kg. It is filed as ADME, organism-based, Canis lupus familiaris. The note with it: in vivo. Put shortly: as §9
A short description of series [15]: Area under curve (AUC) was determined after intravenous administration in rat at a dose of 2 mg/kg. Also on record: dose 2 mg/kg, route intravenous. It is filed as ADME, organism-based. The note with it: in vivo. A digest of the protocol:
as §10

Series [16] relates to Mustela putorius furo. The series is described as §7. It is filed as functional. The source holds these as a separate data set.
For series [17], the system named is Mustela putorius furo. The description is as §5. It is filed as functional. This is another data set of the same source.
Series [18] deals with Cavia porcellus. Nature of the series: Dose (ID50) for inhibition of SP-mediated vascular leakage was determined after oral administration followed by resiniferatoxin (RTX) challenge 1 hour. Format: functional. The following applies: read-out: ID50 (the source's name). A digest of the protocol:
as §6

Series [19] is described as follows: Area under curve was determined after intravenous administration of compound as Bis(N-methyl-D-glucamine) salt in rat at a dose 1 mg/kg. It is filed as ADME, organism-based. Also on record: dose 1 mg/kg, route intravenous. The note with it: in vivo. Put shortly:
as §9

For series [20], the system named is Mustela putorius furo. The series is described as §8. It is filed as functional. This is another data set of the same source.
Series [21] in a line: Area under curve (AUC) was determined after intravenous administration of compound as Bis(N-methyl-D-glucamine) salt in dog at a dose of 0.5 mg/Kg. It is filed as ADME, organism-based, Canis lupus familiaris. The following applies: in vivo. A digest of the protocol:
as §9

The nature of series [22]: Area under curve (AUC) was determined after intravenous administration in dog at a dose of 2 mg/kg. It is filed as ADME, organism-based, Canis lupus familiaris. Also on record: dose 2 mg/kg, route intravenous. The following applies: in vivo. A digest of the protocol:
as §10

The subject of series [23] is Cavia porcellus. Kind of series: Dose (ID50) for inhibition of SP-mediated vascular leakage was determined after intravenous administration followed by resiniferatoxin (RTX) challenge 24 hour before. It is filed as functional. The following applies: read-out: ID50 (the source's name).
Series [24] is described as follows: Area under curve (AUC) was determined after intravenous administration in dog at a dose of 0.5 mg/kg. Format: ADME, organism-based, Canis lupus familiaris. Also on record: dose 0.5 mg/kg, route intravenous. The following applies: in vivo. Put shortly: as §10
Series [25] deals with Mustela putorius furo. The description is as §1. It is filed as functional. The source holds these as a separate data set.
Series [26] can be described thus: Area under curve was determined after intravenous administration of compound as Bis(N-methyl-D-glucamine) salt in rat at a dose 8 mg/kg. On the set-up: dose 8 mg/kg, route intravenous. The following applies: in vivo. It is filed as ADME, organism-based. Put shortly: as §9
In series [27] the test system is Mustela putorius furo. Described as §4. It is filed as functional. This is another data set of the same source.
Series [28] has as its system Cavia porcellus. Nature of the series: Dose (ID50) for inhibition of SP-mediated vascular leakage was determined after intravenous administration followed by resiniferatoxin (RTX) challenge 1 hour before. It is filed as functional. The following applies: read-out: ID50 (the source's name). A digest of the protocol: as §6
Series [29] in a line: Area under curve (AUC) was determined after intravenous administration of compound as Bis(N-methyl-D-glucamine) salt in rat at a dose 25 mg/Kg. Format: ADME, organism-based. The following applies: in vivo. A digest of the protocol:
as §9

Each structure is given as a SMILES string.

For the compound `CNC[C@H](O)[C@@H](O)[C@H](O)[C@H](O)CO.C[C@@H](O[C@H]1OCCN(Cc2nc(O)n(P(=O)(O)O)n2)[C@H]1c1ccc(F)cc1)c1cc(C(F)(F)F)cc(C(F)(F)F)c1`, the Incidence_count in series [1] turned out to be 115; in series [2] it was 26; in [3], 1; in [4], 16; in series [7], 4; in series [10], 2. The compound also came in with an ID90 in series [5] of 0.8 mg/kg. The ED50 in [6] is 0.9 mg/kg; in [8] it was 0.006 mg/kg; in series [9], 0.016 mg/kg.
Regarding `C[C@@H](O[C@H]1OCCN(Cc2n[nH]c(=O)[nH]2)[C@H]1c1ccc(F)cc1)c1cc(C(F)(F)F)cc(C(F)(F)F)c1` [APREPITANT], the AUC in series [11] turned out to be 370000 ng·h/mL; in [12], 6400 ng·h/mL; in [14], 8900 ng·h/mL; in series [15], 2700 ng·h/mL; in [19], 570 ng·h/mL; in series [21] it was 1100 ng·h/mL. In addition, the AUC in [22] worked out at 38000 ng·h/mL; in series [24], 3800 ng·h/mL; in series [26], 6300 ng·h/mL; in series [29], 22000 ng·h/mL. The Incidence_count in series [13] is reported as 5; in series [16], 1; in series [17], 13; in [20] it was 0; in series [25], 90; in [27], 0. Moreover, the ID90 in series [5] came to 0.3 mg/kg. The ED50 amounted to 0.012 mg/kg in [18], 0.5 mg/kg in [23] and 0.002 mg/kg in series [28].
